The values below come from ChEMBL document CHEMBL4257520, “Design, synthesis and bioactivity investigation of tetrandrine derivatives as potential anti-cancer agents” (Medchemcomm, 2018).

The subject of assay [1] is L02. As to the kind of experiment: Cytotoxicity against human HL7702 cells after 48 hrs by MTT assay. The assay is classed as cell-based. Conditions: L02, 48 h. In outline:
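Normal human liver HL7702 cells were assessed by MTT assay, with formazan absorbance as the read-out, to give an IC50 for cytotoxicity.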
In general terms: Tetrazolium dyes change colour on reduction, which living cells bring about.

Assay [2] concerns MDA-MB-231. As to the kind of experiment: Antiproliferative activity against human MDA-MB-231 cells after 48 hrs by MTT assay. Format: functional, cell-based. Conditions: MDA-MB-231, 48 h. In short, it runs like this:
(§1)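 MTT assay on human cancer lines held at 37 °C, 95% humidity, 5% CO2. Cells were exposed to compounds at 20.0–0.5 μM for 48 h, then washed twice with PBS. MTT (5 mg mL–1 in PBS) was added for 4 h at 37 °C, the formazan was dissolved in DMSO, and A490 was read. IC50 comes from replicate wells over three independent experiments.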

A short description of assay [3]: Antiproliferative activity against human WM9 cells after 48 hrs by MTT assay. Format: functional, cell-based. Conditions: WM9, 48 h. In outline:
as §1

Assay [4] has as its system PC-3. Put plainly: Antiproliferative activity against human PC3 cells after 48 hrs by MTT assay. Format: functional, cell-based. Conditions: PC-3, 48 h. In short, it runs like this:
as §1

In assay [5] the test system is K562. As to the kind of experiment: Antiproliferative activity against human K562 cells after 48 hrs by MTT assay. Format: functional, cell-based. Conditions: K562, 48 h. In outline:
as §1

The subject of assay [6] is HEL. Put plainly: Antiproliferative activity against HEL cells after 48 hrs by MTT assay. The assay is classed as functional, cell-based. Conditions: Homo sapiens. In short, it runs like this:
as §1

Molecules are shown by their SMILES.

For `COc1cc(NS(=O)(=O)c2c(C(C)C)cc(C(C)C)cc2C(C)C)c2cc1Oc1ccc(cc1)C[C@H]1c3cc(c(OC)cc3CCN1C)Oc1c(OC)c(OC)cc3c1[C@H](C2)N(C)CC3`, the IC50 in assay [1] came out at 32.1 µM; in assay [2], 5.43 µM; in assay [3], 2.13 µM; in assay [4] it was 5.46 µM; in assay [5], 6.76 µM; in assay [6], 5.31 µM.
Regarding `COc1cccc(S(=O)(=O)Nc2cc(OC)c3cc2C[C@H]2c4c(cc(OC)c(OC)c4Oc4cc5c(cc4OC)CCN(C)[C@H]5Cc4ccc(cc4)O3)CCN2C)c1`, the IC50 in assay [1] was found to be 28.2 µM; in assay [2], 4.56 µM; in assay [3], 4.11 µM; in assay [4], 3.99 µM; in assay [5] it was 3.22 µM; in assay [6], 8.59 µM.
Regarding `CC[C@]1(O)C[C@H]2CN(CCc3c([nH]c4ccccc34)[C@@](C(=O)OC)(c3cc4c(cc3OC)N(C=O)[C@H]3[C@@](O)(C(=O)OC)[C@H](OC(C)=O)[C@]5(CC)C=CCN6CC[C@]43[C@@H]65)C2)C1` [VINCRISTINE], the IC50 in assay [2] came to 9.86 µM; in assay [3], 4.28 µM; in assay [4], 5.31 µM; in assay [5], 5.36 µM; in assay [6] it was 5.97 µM.
`COc1cc(NS(=O)(=O)c2ccc(Cl)cc2)c2cc1Oc1ccc(cc1)C[C@H]1c3cc(c(OC)cc3CCN1C)Oc1c(OC)c(OC)cc3c1[C@H](C2)N(C)CC3`: the IC50 in assay [1] was found to be 17.1 µM; in assay [2], 4.81 µM; in assay [3] it was 3.73 µM; in assay [4], 2.97 µM; in assay [5], 2.67 µM; in assay [6], 2.59 µM.
Consider `COc1cc(NS(=O)(=O)c2ccccc2Cl)c2cc1Oc1ccc(cc1)C[C@H]1c3cc(c(OC)cc3CCN1C)Oc1c(OC)c(OC)cc3c1[C@H](C2)N(C)CC3`, for which the IC50 in assay [1] came out at 7.91 µM; in assay [2], 7.42 µM; in assay [3], 4.09 µM; in assay [4], 4.63 µM; in assay [5], 3.57 µM; in assay [6], 3.48 µM.
For `COc1cc(NS(=O)(=O)c2cccc3cccnc23)c2cc1Oc1ccc(cc1)C[C@H]1c3cc(c(OC)cc3CCN1C)Oc1c(OC)c(OC)cc3c1[C@H](C2)N(C)CC3`, the IC50 worked out at 12.7 µM in assay [1]; 6.26 µM in assay [2]; 4.53 µM in assay [3]; 4.3 µM in assay [4]; 1.39 µM in assay [5]; 2.85 µM in assay [6].
Consider `COc1cc(NS(=O)(=O)c2ccc(Br)cc2)c2cc1Oc1ccc(cc1)C[C@H]1c3cc(c(OC)cc3CCN1C)Oc1c(OC)c(OC)cc3c1[C@H](C2)N(C)CC3`, for which the IC50 in assay [1] was 9.38 µM; in assay [2], 5.6 µM; in assay [3] it was 8.51 µM; in assay [4], 3.98 µM; in assay [5], 3.72 µM; in assay [6] it was 3.83 µM.
On to `COc1cc(NS(=O)(=O)c2ccc(Cl)nc2)c2cc1Oc1ccc(cc1)C[C@H]1c3cc(c(OC)cc3CCN1C)Oc1c(OC)c(OC)cc3c1[C@H](C2)N(C)CC3`, for which the IC50 worked out at 19.5 µM in assay [1]; 6.84 µM in assay [2]; 7.93 µM in assay [3]; 5.76 µM in assay [4]; 5.95 µM in assay [5]; 6.01 µM in assay [6].
With `COc1cc(NS(=O)(=O)c2cccc([N+](=O)[O-])c2)c2cc1Oc1ccc(cc1)C[C@H]1c3cc(c(OC)cc3CCN1C)Oc1c(OC)c(OC)cc3c1[C@H](C2)N(C)CC3`, the IC50 in assay [1] came out at 10.1 µM; in assay [2], 6.37 µM; in assay [3], 3.36 µM; in assay [4] it was 1.94 µM; in assay [5] it was 1.78 µM; in assay [6], 2.17 µM.
As for `COc1cc(NS(=O)(=O)c2cc(Cl)cc(Cl)c2)c2cc1Oc1ccc(cc1)C[C@H]1c3cc(c(OC)cc3CCN1C)Oc1c(OC)c(OC)cc3c1[C@H](C2)N(C)CC3`, the IC50 came to 13.7 µM in assay [1]; 3.88 µM in assay [2]; 3.7 µM in assay [3]; 3.41 µM in assay [4]; 1.47 µM in assay [5]; 5.68 µM in assay [6].
For `COc1cc(NS(C)(=O)=O)c2cc1Oc1ccc(cc1)C[C@H]1c3cc(c(OC)cc3CCN1C)Oc1c(OC)c(OC)cc3c1[C@H](C2)N(C)CC3`, the half-inhibitory concentration (IC50) in assay [1] is 14.7 µM; in assay [2], 5.67 µM; in assay [3], 2.58 µM; in assay [4], 3.37 µM; in assay [5], 3.57 µM; in assay [6], 2.6 µM.
Regarding `COc1cc(NS(=O)(=O)c2ccc(C(C)(C)C)cc2)c2cc1Oc1ccc(cc1)C[C@H]1c3cc(c(OC)cc3CCN1C)Oc1c(OC)c(OC)cc3c1[C@H](C2)N(C)CC3`, the IC50 in assay [1] stood at 26.2 µM; in assay [2] it was 5.25 µM; in assay [3], 4.07 µM; in assay [4] it was 4.86 µM; in assay [5], 3.19 µM; in assay [6], 9.58 µM.
For `COc1cc(N)c2cc1Oc1ccc(cc1)C[C@H]1c3cc(c(OC)cc3CCN1C)Oc1c(OC)c(OC)cc3c1[C@H](C2)N(C)CC3`, the IC50 in assay [2] was 3.55 µM; in assay [3] it was 6.36 µM; in assay [4] it was 2.67 µM; in assay [5], 3 µM; in assay [6], 6.66 µM.
`CCCS(=O)(=O)Nc1cc(OC)c2cc1C[C@H]1c3c(cc(OC)c(OC)c3Oc3cc4c(cc3OC)CCN(C)[C@H]4Cc3ccc(cc3)O2)CCN1C`: the IC50 in assay [1] stood at 12.5 µM; in assay [2] it was 5.12 µM; in assay [3], 4.03 µM; in assay [4], 6.64 µM; in assay [5] it was 4.14 µM; in assay [6], 6 µM.
Take `COc1cc(NS(=O)(=O)c2ccccc2[N+](=O)[O-])c2cc1Oc1ccc(cc1)C[C@H]1c3cc(c(OC)cc3CCN1C)Oc1c(OC)c(OC)cc3c1[C@H](C2)N(C)CC3`: the IC50 in assay [1] was determined as 16.2 µM; in assay [2] it was 2.51 µM; in assay [3], 3.26 µM; in assay [4], 7.3 µM; in assay [5], 5.05 µM; in assay [6], 5.72 µM.
In the case of `COc1cc(NS(=O)(=O)c2ccc(NC(C)=O)cc2)c2cc1Oc1ccc(cc1)C[C@H]1c3cc(c(OC)cc3CCN1C)Oc1c(OC)c(OC)cc3c1[C@H](C2)N(C)CC3`, the IC50 in assay [1] stood at 17.5 µM; in assay [2], 6.61 µM; in assay [3] it was 3.31 µM; in assay [4], 4.75 µM; in assay [5] it was 3.47 µM; in assay [6] it was 10.8 µM.
As to `COc1ccc2cc1Oc1ccc(cc1)C[C@H]1c3cc(c(OC)cc3CCN1C)Oc1c(OC)c(OC)cc3c1[C@H](C2)N(C)CC3` [FANCHININ], the IC50 in assay [1] came out at 44.2 µM; in assay [2], 8.94 µM; in assay [3] it was 6.1 µM; in assay [4] it was 5.86 µM; in assay [5] it was 11.8 µM; in assay [6] it was 7.45 µM.
As to `COc1cc(NS(=O)(=O)C(F)(F)F)c2cc1Oc1ccc(cc1)C[C@H]1c3cc(c(OC)cc3CCN1C)Oc1c(OC)c(OC)cc3c1[C@H](C2)N(C)CC3`, the IC50 in assay [1] was 18.6 µM; in assay [2] it was 6.69 µM; in assay [3], 5.8 µM; in assay [4], 5.57 µM; in assay [5], 7.12 µM; in assay [6], 5.83 µM.
As for `COc1cc(NS(=O)(=O)c2cccc(Br)c2)c2cc1Oc1ccc(cc1)C[C@H]1c3cc(c(OC)cc3CCN1C)Oc1c(OC)c(OC)cc3c1[C@H](C2)N(C)CC3`, the IC50 in assay [1] was found to be 8.73 µM; in assay [2], 3.81 µM; in assay [3], 1.68 µM; in assay [4], 3.47 µM; in assay [5] it was 1.46 µM; in assay [6], 2.9 µM.
`CCCCS(=O)(=O)Nc1cc(OC)c2cc1C[C@H]1c3c(cc(OC)c(OC)c3Oc3cc4c(cc3OC)CCN(C)[C@H]4Cc3ccc(cc3)O2)CCN1C`: the IC50 in assay [1] amounted to 22.5 µM; in assay [2], 5.33 µM; in assay [3] it was 6.35 µM; in assay [4] it was 5.19 µM; in assay [5], 7.26 µM; in assay [6] it was 6.77 µM.
Consider `COc1cc(NS(=O)(=O)c2ccc(C(F)(F)F)cc2)c2cc1Oc1ccc(cc1)C[C@H]1c3cc(c(OC)cc3CCN1C)Oc1c(OC)c(OC)cc3c1[C@H](C2)N(C)CC3`, for which the IC50 in assay [1] stood at 8.11 µM; in assay [2], 6.55 µM; in assay [3], 4.43 µM; in assay [4], 3.81 µM; in assay [5], 3.61 µM; in assay [6] it was 2.87 µM.
With `COc1cc([N+](=O)[O-])c2cc1Oc1ccc(cc1)C[C@H]1c3cc(c(OC)cc3CCN1C)Oc1c(OC)c(OC)cc3c1[C@H](C2)N(C)CC3`, the IC50 in assay [2] was 11.3 µM; in assay [3], 12.1 µM; in assay [4] it was 6.81 µM; in assay [5], 9.05 µM; in assay [6] it was 7.36 µM.
Consider `COc1cc(NS(=O)(=O)c2ccccc2)c2cc1Oc1ccc(cc1)C[C@H]1c3cc(c(OC)cc3CCN1C)Oc1c(OC)c(OC)cc3c1[C@H](C2)N(C)CC3`, for which the IC50 in assay [1] came to 13.5 µM; in assay [2], 7.48 µM; in assay [3] it was 1.98 µM; in assay [4], 4.44 µM; in assay [5], 3.07 µM; in assay [6], 3.87 µM.
With `COc1cc(NS(=O)(=O)c2ccc(F)cc2)c2cc1Oc1ccc(cc1)C[C@H]1c3cc(c(OC)cc3CCN1C)Oc1c(OC)c(OC)cc3c1[C@H](C2)N(C)CC3`, the IC50 was 12.1 µM in assay [1]; 7.79 µM in assay [2]; 4.33 µM in assay [3]; 3.24 µM in assay [4]; 3.28 µM in assay [5]; 1.57 µM in assay [6].

As a reminder, the IC50 is the midpoint of a concentration-inhibition curve.
